# Measurements taken from ChEMBL document CHEMBL1136963, “Sesterterpenes as tubulin tyrosine ligase inhibitors. First insight of structure-activity relationships and discovery of new lead” (J Med Chem, 2009).
# Calls of active or inactive are those of the source. No cut-off for these calls is given here.
# System: J774.A1
# Assay: Cytotoxicity against mouse J774A1 cells up to >100 uM after 24 to 48 hrs by MTT assay
# Format: functional, cell-based
# Conditions: not given
row,SMILES,Activity
1,CC1=CC(=O)O/C1=C\C=C(/C)CC[C@@H]1[C@@]2(C)CCC[C@@](C)(C(=O)O)[C@@H]2[C@@H](O)C[C@@]1(C)O,inactive
2,CCO[C@H]1O[C@H]2C[C@@](C)(O)[C@H](CC/C(C)=C/[C@H](O)[C@H]3OC(=O)C=C3C)[C@@]3(C)CCC[C@]1(C)[C@H]23,inactive
3,CCO[C@H]1O[C@H]2C[C@@](C)(O)[C@H](CC/C(C)=C/C[C@H]3OC(=O)C=C3C)[C@@]3(C)CCC[C@]1(C)[C@H]23,inactive
4,CC1=CC(=O)OC1C/C=C(\C)CC[C@@H]1[C@@]2(C)CCC[C@@](C)(C(=O)O)[C@@H]2[C@@H](O)C[C@@]1(C)O (some centres undefined),inactive
5,CC1=CC(=O)O[C@@H]1[C@@H](O)/C=C(\C)CC[C@@H]1[C@@]2(C)CCC[C@@]3(C)C(=O)O[C@@H](C[C@@]1(C)O)[C@H]23,inactive
6,CC1=CC(=O)O/C1=C\C=C(/C)CC[C@@H]1[C@@]2(C)CCC[C@@](C)(CO)[C@@H]2[C@@H](O)C[C@@]1(C)O,inactive
7,C=C1C[C@H](O)[C@@H]2[C@](C)(CCC[C@@]2(C)C=O)[C@H]1CC/C(C)=C/[C@H](O)[C@H]1OC(=O)C=C1C,inactive
8,CC1=CC(=O)O[C@@H]1[C@@H](O)/C=C(\C)CC[C@@H]1[C@@]2(C)CCCC(C)(C)[C@@H]2[C@@H](O)C[C@@]1(C)O,inactive
9,C=C(CC[C@@H]1[C@@]2(C)CCC[C@@](C)(C=O)[C@@H]2[C@@H](O)C[C@@]1(C)O)[C@@H](O)[C@@H](O)C1OC(=O)C=C1C (some centres undefined),inactive
10,CC1=CC(=O)O[C@@H]1C/C=C(\C)CC[C@@H]1[C@@]2(C)CCC[C@@](C)(C=O)[C@@H]2[C@@H](O)C[C@@]1(C)O,inactive
11,COC(=O)[C@]1(C)CCC[C@@]2(C)[C@H]1[C@@H](O)C[C@@](C)(O)[C@@H]2CC/C(C)=C/[C@H](O)[C@H]1OC(=O)C=C1C,inactive
12,C=C1C[C@H](O)[C@H]2[C@](C)(CO)CCC[C@]2(C)[C@H]1CC/C(C)=C/[C@H](O)[C@H]1OC(=O)C=C1C,inactive

# System: MCF7
# Assay: Cytotoxicity against human MCF7 cells up to >100 uM after 24 to 48 hrs by MTT assay
# Format: functional, cell-based
# Conditions: not given
row,SMILES,Activity
1,CC1=CC(=O)O/C1=C\C=C(/C)CC[C@@H]1[C@@]2(C)CCC[C@@](C)(C(=O)O)[C@@H]2[C@@H](O)C[C@@]1(C)O,inactive
2,CCO[C@H]1O[C@H]2C[C@@](C)(O)[C@H](CC/C(C)=C/[C@H](O)[C@H]3OC(=O)C=C3C)[C@@]3(C)CCC[C@]1(C)[C@H]23,inactive
3,CCO[C@H]1O[C@H]2C[C@@](C)(O)[C@H](CC/C(C)=C/C[C@H]3OC(=O)C=C3C)[C@@]3(C)CCC[C@]1(C)[C@H]23,inactive
4,CC1=CC(=O)OC1C/C=C(\C)CC[C@@H]1[C@@]2(C)CCC[C@@](C)(C(=O)O)[C@@H]2[C@@H](O)C[C@@]1(C)O (some centres undefined),inactive
5,CC1=CC(=O)O[C@@H]1[C@@H](O)/C=C(\C)CC[C@@H]1[C@@]2(C)CCC[C@@]3(C)C(=O)O[C@@H](C[C@@]1(C)O)[C@H]23,inactive
6,CC1=CC(=O)O/C1=C\C=C(/C)CC[C@@H]1[C@@]2(C)CCC[C@@](C)(CO)[C@@H]2[C@@H](O)C[C@@]1(C)O,inactive
7,C=C1C[C@H](O)[C@@H]2[C@](C)(CCC[C@@]2(C)C=O)[C@H]1CC/C(C)=C/[C@H](O)[C@H]1OC(=O)C=C1C,inactive
8,CC1=CC(=O)O[C@@H]1[C@@H](O)/C=C(\C)CC[C@@H]1[C@@]2(C)CCCC(C)(C)[C@@H]2[C@@H](O)C[C@@]1(C)O,inactive
9,C=C(CC[C@@H]1[C@@]2(C)CCC[C@@](C)(C=O)[C@@H]2[C@@H](O)C[C@@]1(C)O)[C@@H](O)[C@@H](O)C1OC(=O)C=C1C (some centres undefined),inactive
10,CC1=CC(=O)O[C@@H]1C/C=C(\C)CC[C@@H]1[C@@]2(C)CCC[C@@](C)(C=O)[C@@H]2[C@@H](O)C[C@@]1(C)O,inactive
11,COC(=O)[C@]1(C)CCC[C@@]2(C)[C@H]1[C@@H](O)C[C@@](C)(O)[C@@H]2CC/C(C)=C/[C@H](O)[C@H]1OC(=O)C=C1C,inactive
12,C=C1C[C@H](O)[C@H]2[C@](C)(CO)CCC[C@]2(C)[C@H]1CC/C(C)=C/[C@H](O)[C@H]1OC(=O)C=C1C,inactive

# System: HEK293
# Assay: Cytotoxicity against HEK293 cells up to >100 uM after 24 to 48 hrs by MTT assay
# Format: functional, cell-based
# Conditions: Homo sapiens
row,SMILES,Activity
1,CC1=CC(=O)O/C1=C\C=C(/C)CC[C@@H]1[C@@]2(C)CCC[C@@](C)(C(=O)O)[C@@H]2[C@@H](O)C[C@@]1(C)O,inactive
2,CCO[C@H]1O[C@H]2C[C@@](C)(O)[C@H](CC/C(C)=C/[C@H](O)[C@H]3OC(=O)C=C3C)[C@@]3(C)CCC[C@]1(C)[C@H]23,inactive
3,CCO[C@H]1O[C@H]2C[C@@](C)(O)[C@H](CC/C(C)=C/C[C@H]3OC(=O)C=C3C)[C@@]3(C)CCC[C@]1(C)[C@H]23,inactive
4,CC1=CC(=O)OC1C/C=C(\C)CC[C@@H]1[C@@]2(C)CCC[C@@](C)(C(=O)O)[C@@H]2[C@@H](O)C[C@@]1(C)O (some centres undefined),inactive
5,CC1=CC(=O)O[C@@H]1[C@@H](O)/C=C(\C)CC[C@@H]1[C@@]2(C)CCC[C@@]3(C)C(=O)O[C@@H](C[C@@]1(C)O)[C@H]23,inactive
6,CC1=CC(=O)O/C1=C\C=C(/C)CC[C@@H]1[C@@]2(C)CCC[C@@](C)(CO)[C@@H]2[C@@H](O)C[C@@]1(C)O,inactive
7,C=C1C[C@H](O)[C@@H]2[C@](C)(CCC[C@@]2(C)C=O)[C@H]1CC/C(C)=C/[C@H](O)[C@H]1OC(=O)C=C1C,inactive
8,CC1=CC(=O)O[C@@H]1[C@@H](O)/C=C(\C)CC[C@@H]1[C@@]2(C)CCCC(C)(C)[C@@H]2[C@@H](O)C[C@@]1(C)O,inactive
9,C=C(CC[C@@H]1[C@@]2(C)CCC[C@@](C)(C=O)[C@@H]2[C@@H](O)C[C@@]1(C)O)[C@@H](O)[C@@H](O)C1OC(=O)C=C1C (some centres undefined),inactive
10,CC1=CC(=O)O[C@@H]1C/C=C(\C)CC[C@@H]1[C@@]2(C)CCC[C@@](C)(C=O)[C@@H]2[C@@H](O)C[C@@]1(C)O,inactive
11,COC(=O)[C@]1(C)CCC[C@@]2(C)[C@H]1[C@@H](O)C[C@@](C)(O)[C@@H]2CC/C(C)=C/[C@H](O)[C@H]1OC(=O)C=C1C,inactive
12,C=C1C[C@H](O)[C@H]2[C@](C)(CO)CCC[C@]2(C)[C@H]1CC/C(C)=C/[C@H](O)[C@H]1OC(=O)C=C1C,inactive

# Biological target: T1, Tubulin--tyrosine ligase (Homo sapiens, UniProt Q8NG68)
# T1 sequence (Q8NG68 whole entry): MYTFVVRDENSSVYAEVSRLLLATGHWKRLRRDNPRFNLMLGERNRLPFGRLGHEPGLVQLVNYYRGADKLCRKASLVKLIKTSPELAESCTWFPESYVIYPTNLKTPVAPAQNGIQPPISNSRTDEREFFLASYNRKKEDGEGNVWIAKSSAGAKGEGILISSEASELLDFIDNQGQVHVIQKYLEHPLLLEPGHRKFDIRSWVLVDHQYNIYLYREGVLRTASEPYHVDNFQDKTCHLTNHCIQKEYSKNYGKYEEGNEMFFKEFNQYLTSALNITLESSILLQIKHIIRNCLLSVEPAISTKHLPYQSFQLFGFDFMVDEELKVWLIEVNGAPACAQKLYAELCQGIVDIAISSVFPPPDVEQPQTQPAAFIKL
# Assay: Binding affinity to TTL by surface plasmon resonance
# Conditions: not given
# Procedure, shortened: (§1)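 Biacore SPR. TTL and BSA each amine-coupled (100 µg/mL in 10 mM sodium acetate, pH 5.0) to 8-12 kRU, with an unmodified reference surface. Running buffer 10 mM NaH2PO4, 150 mM NaCl, 0.5% DMSO, pH 7.4. Five-point 2-fold series, typically 0.05-10 µM, in triplicate. 25 °C, 50 µL/min, 60 s association, 200 s dissociation. Double-referenced. KD fitted from at least 10 curves.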
row,SMILES,Kd
1,CC1=CC(=O)O/C1=C\C=C(/C)CC[C@@H]1[C@@]2(C)CCC[C@@](C)(C(=O)O)[C@@H]2[C@@H](O)C[C@@]1(C)O,93 nM
2,CCO[C@H]1O[C@H]2C[C@@](C)(O)[C@H](CC/C(C)=C/[C@H](O)[C@H]3OC(=O)C=C3C)[C@@]3(C)CCC[C@]1(C)[C@H]23,960 nM
3,CCO[C@H]1O[C@H]2C[C@@](C)(O)[C@H](CC/C(C)=C/C[C@H]3OC(=O)C=C3C)[C@@]3(C)CCC[C@]1(C)[C@H]23,73 nM
4,CC1=CC(=O)OC1C/C=C(\C)CC[C@@H]1[C@@]2(C)CCC[C@@](C)(C(=O)O)[C@@H]2[C@@H](O)C[C@@]1(C)O (some centres undefined),7 nM
5,CC1=CC(=O)O/C1=C\C=C(/C)CC[C@@H]1[C@@]2(C)CCC[C@@](C)(CO)[C@@H]2[C@@H](O)C[C@@]1(C)O,110 nM
6,C=C1C[C@H](O)[C@@H]2[C@](C)(CCC[C@@]2(C)C=O)[C@H]1CC/C(C)=C/[C@H](O)[C@H]1OC(=O)C=C1C,3300 nM
7,CC1=CC(=O)O[C@@H]1C/C=C(\C)CC[C@@H]1[C@@]2(C)CCC[C@@](C)(C=O)[C@@H]2[C@@H](O)C[C@@]1(C)O,810 nM
8,COC(=O)[C@]1(C)CCC[C@@]2(C)[C@H]1[C@@H](O)C[C@@](C)(O)[C@@H]2CC/C(C)=C/[C@H](O)[C@H]1OC(=O)C=C1C,6200 nM
9,C=C1C[C@H](O)[C@H]2[C@](C)(CO)CCC[C@]2(C)[C@H]1CC/C(C)=C/[C@H](O)[C@H]1OC(=O)C=C1C,2000 nM

# Biological target: Albumin (Bos taurus, UniProt P02769)
# Assay: Binding affinity to bovine serum albumin by surface plasmon resonance
# Format: ADME
# Conditions: cattle, isolated protein
# Procedure, shortened: as §1
# Chain of Albumin (P02769 whole entry): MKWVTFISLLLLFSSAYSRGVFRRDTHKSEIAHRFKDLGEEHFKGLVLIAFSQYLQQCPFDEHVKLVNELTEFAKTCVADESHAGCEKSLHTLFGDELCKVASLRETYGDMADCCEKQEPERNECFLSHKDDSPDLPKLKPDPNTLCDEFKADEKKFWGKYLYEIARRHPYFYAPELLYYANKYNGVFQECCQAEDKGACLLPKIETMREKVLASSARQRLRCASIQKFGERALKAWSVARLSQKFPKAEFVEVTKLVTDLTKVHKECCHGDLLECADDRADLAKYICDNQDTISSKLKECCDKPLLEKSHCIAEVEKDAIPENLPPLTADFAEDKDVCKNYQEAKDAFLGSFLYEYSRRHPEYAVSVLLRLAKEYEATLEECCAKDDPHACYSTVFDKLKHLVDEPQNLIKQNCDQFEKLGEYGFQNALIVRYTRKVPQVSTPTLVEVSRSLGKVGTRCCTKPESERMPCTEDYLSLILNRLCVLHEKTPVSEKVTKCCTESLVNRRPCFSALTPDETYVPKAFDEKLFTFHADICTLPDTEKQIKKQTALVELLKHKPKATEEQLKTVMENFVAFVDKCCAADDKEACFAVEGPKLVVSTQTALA
row,SMILES,Activity
1,CC1=CC(=O)O/C1=C\C=C(/C)CC[C@@H]1[C@@]2(C)CCC[C@@](C)(C(=O)O)[C@@H]2[C@@H](O)C[C@@]1(C)O,Not Active
2,CCO[C@H]1O[C@H]2C[C@@](C)(O)[C@H](CC/C(C)=C/[C@H](O)[C@H]3OC(=O)C=C3C)[C@@]3(C)CCC[C@]1(C)[C@H]23,Not Active
3,CCO[C@H]1O[C@H]2C[C@@](C)(O)[C@H](CC/C(C)=C/C[C@H]3OC(=O)C=C3C)[C@@]3(C)CCC[C@]1(C)[C@H]23,Not Active
4,C=C(CC[C@@H]1[C@@]2(C)CCC[C@@](C)(CO)[C@@H]2[C@@H](O)C[C@@]1(C)O)[C@@H](O)[C@@H](O)C1OC(=O)C=C1C (stereo in doubt; 23),Not Active
5,CC1=CC(=O)OC1C/C=C(\C)CC[C@@H]1[C@@]2(C)CCC[C@@](C)(C(=O)O)[C@@H]2[C@@H](O)C[C@@]1(C)O (some centres undefined),Not Active
6,CC1=CC(=O)O[C@@H]1[C@@H](O)/C=C(\C)CC[C@@H]1[C@@]2(C)CCC[C@@]3(C)C(=O)O[C@@H](C[C@@]1(C)O)[C@H]23,Not Active
7,CC1=CC(=O)O/C1=C\C=C(/C)CC[C@@H]1[C@@]2(C)CCC[C@@](C)(CO)[C@@H]2[C@@H](O)C[C@@]1(C)O,Not Active
8,C=C1C[C@H](O)[C@@H]2[C@](C)(CCC[C@@]2(C)C=O)[C@H]1CC/C(C)=C/[C@H](O)[C@H]1OC(=O)C=C1C,Not Active
9,CC1=CC(=O)O[C@@H]1[C@@H](O)/C=C(\C)CC[C@@H]1[C@@]2(C)CCCC(C)(C)[C@@H]2[C@@H](O)C[C@@]1(C)O,Not Active
10,C=C(CC[C@@H]1[C@@]2(C)CCC[C@@](C)(C=O)[C@@H]2[C@@H](O)C[C@@]1(C)O)[C@@H](O)[C@@H](O)C1OC(=O)C=C1C (some centres undefined),Not Active
11,CC1=CC(=O)O[C@@H]1C/C=C(\C)CC[C@@H]1[C@@]2(C)CCC[C@@](C)(C=O)[C@@H]2[C@@H](O)C[C@@]1(C)O,Not Active
12,COC(=O)[C@]1(C)CCC[C@@]2(C)[C@H]1[C@@H](O)C[C@@](C)(O)[C@@H]2CC/C(C)=C/[C@H](O)[C@H]1OC(=O)C=C1C,Not Active
13,C=C1C[C@H](O)[C@H]2[C@](C)(CO)CCC[C@]2(C)[C@H]1CC/C(C)=C/[C@H](O)[C@H]1OC(=O)C=C1C,Not Active

# Biological target: T2, Tubulin--tyrosine ligase (Homo sapiens) (UniProt Q8NG68)
# T2 sequence (whole entry): T1 sequence (Q8NG68 whole entry)
# Assay: Inhibition of TTL in human MCF7 cells assessed as increase in delta2-tubulin level at 100 uM after 24 to 48 hrs by Western blot
# Format: cell-based
# Conditions: not given
# Procedure, shortened: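 MCF-7 cells were grown in DMEM with 10% FBS at 37 °C, 5% CO2, seeded at 4 × 10^5 per well, and treated 24 h later with or without 100 µM compound for 24 and 48 h. NP-40 lysates (20 µg protein, Bradford) were run on 10% SDS-PAGE and blotted. Membranes were probed overnight at 4 °C with rabbit polyclonal anti-Δ2-α-tubulin.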
row,SMILES,Activity
1,CC1=CC(=O)O[C@@H]1[C@@H](O)/C=C(\C)CC[C@@H]1[C@@]2(C)CCC[C@@]3(C)C(=O)O[C@@H](C[C@@]1(C)O)[C@H]23,Active
